Assay [1] in a line: inhibitors of TNFa-induced NFkB p65 translocation, primary screen, imaging, HUVEC, MLSMR starter and 10KST1 sets (AID 438;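 active means inhibition above 20% together with a positive visual image hit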;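 further: compound added about 3h40 before a 20 min TNFalpha stimulation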;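 on inhibition: signal is the nuclear over cytoplasmic p65 intensity ratio per well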). Conditions: HUVEC TNFa-induced p65 nuclear translocation; cell count: measured here: nuclei count (cytotoxicity indicator), at 2.08 µM; inhibition: at 2 µM, stronger effect = higher value, 0% TNFa-plus-vehicle, 100% no-TNFa wells.
A short description of assay [2]: inhibitors of mutant huntingtin aggregation, primary screen, imaging, exon1htt(103Q)mCFP cells, high-content imaging (AID 483;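 active means visual image review flags a hit and inhibition of aggregation exceeds 20%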;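 further: compound exposure lasted 3 days before fixation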;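 on nuclei count: percent of the per-plate median nuclei count of sample wells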). Conditions: exon1htt(103Q)mCFP cell line, aggregate imaging, at 2 µM; inhibition of aggregation: stronger effect = higher value; nuclei count: measured here: cell count, toxicity.
A short description of assay [3]: inhibitors of E-selectin induction by TNFa, primary screen, imaging, HUVEC, immunofluorescence, MLSMR starter and 10KST1 sets (AID 487;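 active means visually confirmed hit in the image check and inhibition above 20%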;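 on inhibition: signal is fraction of cell area covered by stained E-selectin grains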;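 on nuclei count: 100% = median nuclei count of all wells on the same plate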). Particulars: HUVEC TNFalpha-induced E-selectin immunofluorescence imaging, at 2 µM; inhibition: stronger effect = higher value; nuclei count: measured here: cell number, toxicity.
The target in assay [4] is Voltage-gated potassium channel subunit beta-2 (Rattus norvegicus) (UniProt P62483). In words: KvBeta enzyme negative modulators, primary screen, biochemical, NADPH fluorescence (AID 622;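 active means fluorescence slope higher than the sample average by over 3 SD, cut at about -0.22 in these data, passing the limit was not always enough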;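 further: slope of raw intensity against log time taken from 70 to 1610 s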). Particulars: recombinant KvBeta, 4-cyanobenzaldehyde reduction, at 10 µM, stronger effect = higher value.
Sequence of Voltage-gated potassium channel subunit beta-2 (Rattus norvegicus) (P62483 whole entry, looked up): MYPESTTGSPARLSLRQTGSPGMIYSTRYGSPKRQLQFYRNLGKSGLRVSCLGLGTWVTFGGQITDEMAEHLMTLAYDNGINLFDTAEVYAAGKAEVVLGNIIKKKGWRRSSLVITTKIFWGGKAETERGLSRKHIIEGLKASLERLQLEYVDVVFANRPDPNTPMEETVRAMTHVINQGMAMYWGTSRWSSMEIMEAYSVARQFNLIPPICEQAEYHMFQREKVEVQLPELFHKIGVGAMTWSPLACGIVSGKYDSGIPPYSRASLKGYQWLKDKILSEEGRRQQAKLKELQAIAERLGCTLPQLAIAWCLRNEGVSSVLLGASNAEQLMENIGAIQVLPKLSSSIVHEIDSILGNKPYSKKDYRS
Assay [5] shares this target. The experiment in a line: KvBeta positive modulators, primary screen, biochemical, NADPH fluorescence (AID 623;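 active means NADPH fluorescence slope more negative than the mean of all samples by about 3 SD, 99.7% confidence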;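 further: fluorescence intensity change per second fitted from 20 to 320 s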). Conditions: Recombinant KvBeta, NADPH fluorescence decrease slope, 10 min; at 10 µM; stronger effect = lower value.
In assay [6] the target is Muscarinic acetylcholine receptor M4 (Homo sapiens) (UniProt P08173). The experiment in a line: compounds altering M4/GIRK thallium flux, either direction, primary screen, M4 allosteric agonist project, cell-based, HEK293 M4/GIRK, BTC-AM (AID 625).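 Further: thallium influx through GIRK channels coupled to M4 in HEK293 cells with BTC-AM dye.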 Particulars: at 10 µM, actives lie on both sides. The gist of the method:
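Material: HEK293 cells with M4 receptor and GIRK channels; Times: cells overnight at 37 °C, BTC-AM loading 1 h, reads 2 min total; Technique: kinetic BTC-AM fluorescence sampled at 1 Hz, 10 s pre-addition baseline; Read-out basis: slope over 15–24 s of trace normalized to starting intensity; Controls: carbachol positive, DMSO negative.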

Assay [7] is described as follows: inhibitors of Sendai virus-induced IRF3 signaling, primary screen, TLR/RLR signaling modifier project, cell-based, Sendai virus stimulus, luciferase, 10K MLSCN set (AID 602276;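 active means inhibition at or above 50% at 10 µM; inactive means inhibition below 50%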;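 further: firefly luciferase from ISG56 promoter only with Renilla not read in this screen; 0% = Sendai virus plus DMSO and 100% = medium plus DMSO without virus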). Conditions: HEK293 RL24 IRF3 luciferase reporter, at 10 µM, stronger effect = higher value. Background: Reporter assays use an easily measured gene product as a stand-in for the process of interest.

A short description of assay [8]: inhibitors of poly I:C-induced TLR3 signaling, primary screen, cell-based, poly I:C stimulus, luciferase, 10K MLSCN set (AID 602277;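 active means inhibition of the reporter signal at or above 50%; inactive means inhibition below 50%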). Conditions: HEK293-TLR3 RL24 IRF3 luciferase reporter, at 10 µM, stronger effect = higher value.

The values below come from PubChem BioAssay.

The source made the active and inactive calls.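 How the source made its calls, unless noted: active means fluorescence slope after compound addition differing from the mean of all tested samples at 99.7% confidence, mostly higher but some lower; inactive means the rest.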

A word on the inhibition: it is the drop in the measured response relative to a control, in per cent.

Sequence of Muscarinic acetylcholine receptor M4 (Homo sapiens) (P08173 whole entry, looked up): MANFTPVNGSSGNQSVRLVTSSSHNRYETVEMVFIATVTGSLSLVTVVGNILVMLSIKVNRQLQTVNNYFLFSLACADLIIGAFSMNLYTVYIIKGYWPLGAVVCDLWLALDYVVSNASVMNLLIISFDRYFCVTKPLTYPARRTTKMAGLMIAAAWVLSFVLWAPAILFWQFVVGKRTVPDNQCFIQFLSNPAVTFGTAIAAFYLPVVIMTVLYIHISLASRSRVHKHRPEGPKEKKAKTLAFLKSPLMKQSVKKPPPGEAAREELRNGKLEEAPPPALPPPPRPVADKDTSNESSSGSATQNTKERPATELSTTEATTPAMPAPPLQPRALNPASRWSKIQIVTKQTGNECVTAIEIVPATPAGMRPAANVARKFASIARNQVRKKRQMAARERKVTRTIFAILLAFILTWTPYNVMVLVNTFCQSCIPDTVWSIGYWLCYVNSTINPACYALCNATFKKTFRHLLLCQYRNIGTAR

As for `O=C1CCC(=O)N1OCCCOc1ccc(Br)cc1Cl`, the cell count in assay [1] came out at 490. The inhibition in assay [1] was 1% (inactive); in assay [3], -76% (inactive); in assay [7] it was 16.1% (inactive); in assay [8], 18% (inactive). Besides, the inhibition of aggregation in assay [2] was 9% (inactive). Also, the nuclei count in assay [2] came to 74.1%; in assay [3] it was 106%. Besides, the fluorescence slope in assay [4] was -0.456 (inactive); in assay [6] it was 0.00805 (inactive). Moreover, the NADPH fluorescence slope in assay [5] was 2e-05 (inactive).
In the case of `COc1ccc(CC(=O)NCc2cccs2)cc1`, the cell count in assay [1] is 568. Besides, the inhibition in assay [1] was -20.6% (inactive); in assay [3], -83.1% (inactive); in assay [7], 31% (inactive); in assay [8] it was 16.3% (inactive). The inhibition of aggregation in assay [2] was -32.4% (inactive). Besides, the nuclei count came to 103% in assay [2] and 140% in assay [3]. The fluorescence slope in assay [4] is -0.399 (inactive); in assay [6] it was 0.0067 (inactive). Moreover, the NADPH fluorescence slope in assay [5] was 0.000126 (inactive).
As for `CN1CCN(S(=O)(=O)c2ccc(Sc3nnc(-c4cccs4)n3-c3ccccc3)nc2)CC1`, the cell count in assay [1] came to 603. For the same compound, the inhibition in assay [1] was -11% (inactive); in assay [3], -140% (inactive); in assay [7] it was 1.81% (inactive); in assay [8] it was 4.54% (inactive). Also, in assay [2], the inhibition of aggregation was -9% (inactive). Further, the nuclei count in assay [2] turned out to be 104%; in assay [3], 142%. Further, the fluorescence slope in assay [4] was -0.245 (inactive); in assay [6], 0.00549 (inactive). In addition, in assay [5], the NADPH fluorescence slope is -2e-05 (inactive).
For `CC(=O)C1=C(O)C(=O)N(Cc2cccnc2)C1c1ccccc1` (centres undefined), the cell count in assay [1] worked out at 429. Besides, the inhibition in assay [1] is -2% (inactive); in assay [3], -58.9% (inactive); in assay [7], 6.76% (inactive); in assay [8], 18.6% (inactive). Besides, in assay [2], the inhibition of aggregation was -8.8% (inactive). The nuclei count in assay [2] worked out at 97.7%; in assay [3], 115%. Further, the figures for the fluorescence slope in assay [4] and in assay [6] were -0.537 (inactive) and 0.00492 (inactive), respectively. In addition, the NADPH fluorescence slope in assay [5] is -2.4e-05 (inactive).
As to `CCS(=O)(=O)Nc1ccc(C(=O)CC2(O)C(=O)Nc3ccccc32)cc1` (centres undefined), the cell count in assay [1] came to 602. Also, the inhibition in assay [1] is -11.9% (inactive); in assay [3], 11.8% (inactive); in assay [7] it was 14.3% (inactive); in assay [8], 18.7% (inactive). In addition, the inhibition of aggregation in assay [2] is -19.6% (inactive). In addition, the nuclei count in assay [2] stood at 110%; in assay [3], 107%. In addition, the fluorescence slope in assay [4] is -0.521 (inactive); in assay [6], 0.00663 (inactive). The NADPH fluorescence slope in assay [5] was 0.000137 (inactive).
For the compound `CCCN(CCC)c1nc2ccccc2n2c(C)nnc12`, the cell count in assay [1] came out at 460. Moreover, the inhibition is 6.5% (inactive) in assay [1], -77.3% (inactive) in assay [3], 11.6% (inactive) in assay [7] and 11.3% (inactive) in assay [8]. Also, the inhibition of aggregation in assay [2] is -1.5% (inactive). The nuclei count was found to be 76.7% in assay [2] and 102% in assay [3]. For the same compound, the fluorescence slope is -0.461 (inactive) in assay [4] and 0.00414 (inactive) in assay [6]. Besides, the NADPH fluorescence slope in assay [5] was -3.2e-05 (inactive).
For the compound `CCCCCC1NC(=O)NC1CCCCCC(=O)O` (centres undefined), in assay [1], the cell count worked out at 457. Further, the inhibition was 0% (inactive) in assay [1], -129% (inactive) in assay [3], 14.6% (inactive) in assay [7] and 18.6% (inactive) in assay [8]. The inhibition of aggregation in assay [2] is 11.7% (inactive). Moreover, the nuclei count in assay [2] was 103%; in assay [3] it was 123%. The values for the fluorescence slope in assay [4] and in assay [6] were -0.577 (inactive) and 0.00606 (inactive), respectively. Besides, in assay [5], the NADPH fluorescence slope is -5.6e-05 (inactive).
As to `Cc1cccc(C)c1NC(=O)N1CCN(C2CCCCC2)CC1`, in assay [1], the cell count stood at 364. The inhibition was 1.2% (inactive) in assay [1], -8.3% (inactive) in assay [3], -1.81% (inactive) in assay [7] and 18.1% (inactive) in assay [8]. Further, the inhibition of aggregation in assay [2] was -2% (inactive). The nuclei count in assay [2] and in assay [3] was 106% throughout. Moreover, the fluorescence slope in assay [4] is -0.578 (inactive); in assay [6], 0.00564 (inactive). Besides, the NADPH fluorescence slope in assay [5] is -3.9e-05 (inactive).
With `c1cncc(-c2nnc(SCCSc3nnc(-c4cccnc4)o3)o2)c1`, in assay [1], the cell count was determined as 301. The inhibition in assay [1] is -10% (inactive); in assay [3], 11.1% (inactive); in assay [7], 14.3% (inactive); in assay [8] it was 20.3% (inactive). Besides, in assay [2], the inhibition of aggregation was 20.4% (inactive). In addition, the nuclei count in assay [2] is 75.6%; in assay [3], 122%. The fluorescence slope in assay [4] was -0.345 (inactive); in assay [6], 0.00585 (inactive). In addition, in assay [5], the NADPH fluorescence slope is -7.7e-06 (inactive).
In the case of `Cc1nc(CNS(=O)(=O)c2cc(C)c(C)cc2C)cs1`, the cell count in assay [1] came to 331. Moreover, the inhibition is 6.3% (inactive) in assay [1], -13.2% (inactive) in assay [3], 9.82% (inactive) in assay [7] and 10.7% (inactive) in assay [8]. Besides, the inhibition of aggregation in assay [2] is -7.4% (inactive). Besides, the nuclei count turned out to be 109% in assay [2] and 107% in assay [3]. Also, the fluorescence slope is -0.329 (inactive) in assay [4] and 0.00703 (inactive) in assay [6]. Also, in assay [5], the NADPH fluorescence slope was -5.1e-05 (inactive).
For `O=C(O)CCNc1ccc2c(c1)OCCO2`, the cell count in assay [1] came to 510. Further, the inhibition in assay [1] was -26.5% (inactive); in assay [3], -25.3% (inactive); in assay [7], 4.8% (inactive); in assay [8] it was 5.31% (inactive). For the same compound, the inhibition of aggregation in assay [2] is 10% (inactive). Also, the nuclei count in assay [2] was determined as 118%; in assay [3], 116%. Moreover, the fluorescence slope in assay [4] was -0.348 (inactive); in assay [6], 0.00514 (inactive). The NADPH fluorescence slope in assay [5] is -3.8e-05 (inactive).
Regarding `CCOC(=O)C1=C(C)N(C)C(C)=C(C(=O)OCC)C1c1cccnc1`, in assay [1], the cell count was 366. The inhibition in assay [1] is -5.2% (inactive); in assay [3], -55.9% (inactive); in assay [7] it was -2.74% (inactive); in assay [8], 6.76% (inactive). The inhibition of aggregation in assay [2] is -14.4% (inactive). Moreover, the figures for the nuclei count in assay [2] and in assay [3] were 93.8% and 115%, respectively. In addition, the fluorescence slope was -0.5 (inactive) in assay [4] and 0.00631 (inactive) in assay [6]. The NADPH fluorescence slope in assay [5] is -2.2e-05 (inactive).
Regarding `COc1ccc(-n2nnnc2-c2cccc(OC)c2)cc1`, in assay [1], the cell count worked out at 573. For the same compound, the inhibition in assay [1] is -45.9% (inactive); in assay [3], -101% (inactive); in assay [7], 34.8% (inactive); in assay [8], 47.8% (inactive). Besides, in assay [2], the inhibition of aggregation is -61.4% (inactive). The nuclei count in assay [2] came to 2.6%; in assay [3] it was 105%. Also, the fluorescence slope was -0.252 (inactive) in assay [4] and 0.00701 (inactive) in assay [6]. Also, in assay [5], the NADPH fluorescence slope is -3.1e-05 (inactive).
For `CC(=O)c1c(C)[nH]c(C(=O)Nc2ccc3c(c2)OCCO3)c1C`, the cell count in assay [1] worked out at 402. Besides, the inhibition in assay [1] was -3.5% (inactive); in assay [3] it was -18.4% (inactive); in assay [7], -15.9% (inactive); in assay [8] it was -58% (inactive). Further, the inhibition of aggregation in assay [2] is -4.8% (inactive). The figures for the nuclei count in assay [2] and in assay [3] were 115% and 114%, respectively. Also, the fluorescence slope was -0.596 (inactive) in assay [4] and 0.00406 (inactive) in assay [6]. Moreover, the NADPH fluorescence slope in assay [5] is 6.7e-06 (inactive).
